Measured values from ChEMBL document CHEMBL6078712, “Triterpenoid phthalimides as selective anti-cancer agents targeting mitochondrial apoptosis” (Eur J Med Chem, 2025).
Calls of active or inactive are those of the source. The calls are words filed in the database; no cut-off is given here.

Tests used:
K562 = test: Cytotoxicity against human K562 cells assessed as inhibition of cell growth incubated for 72 hrs by MTS assay; format: functional, cell-based; conditions: K562, 72 h
Method in brief: (§1)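 MTS assay on eight human cancer lines and two non-tumour fibroblast lines. IC50 is the concentration that inhibits cell growth by 50 %. SD typically up to 15 % of the mean.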

HCT-116 = test: Cytotoxicity against human HCT-116 cells assessed as inhibition of cell growth incubated for 72 hrs by MTS assay; format: functional, cell-based; conditions: HCT-116, 72 h; method in brief: as §1
CCRF-CEM [1] = test: Induction of cell cycle arrest in human CCRF-CEM cells assessed as downregulation of total AKT expression at 5 times IC50 incubated for 24 hrs by Western blotting analysis; format: functional, cell-based
Method in brief: (§2)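 30 µg protein per lane on SDS-PAGE, transferred to nitrocellulose, blocked in 5 % BSA/TBS-Tween. Primary antibodies overnight at 4 °C (Akt, P-Akt Ser473, STAT-3, caspase-3, PARP, cyclin D, cyclin A, Bcl-xL, Bak, Bid, Bim), then HRP secondary and ECL detection. GAPDH as loading control.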

CCRF-CEM [2] = test: Induction of apoptosis in human CCRF-CEM cells assessed as necrotic cells at 1 times IC50 incubated for 24 hrs by Annexin V-FITC and PI staining based flow cytometric analysis (reference value: 0.4 %); format: functional
Method in brief: (§3)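 Washed in Ca2+-containing binding buffer, then stained 15 min at room temperature in the dark with Annexin V-FITC and propidium iodide (PI at half the kit-recommended level). Read at once by flow cytometry with a 488 nm laser, ≥10,000 cells. Debris excluded; quadrants viable, early apoptotic, late apoptotic/necrotic, necrotic. Three independent experiments.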

[3] = Stability in human plasma assessed as compound remaining at 2 uM incubated for 120 mins by RF-MS analysis; format: ADME, cell-free; conditions: read-out: Stability
Method in brief: (§4)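 Human plasma stability, plasma protein binding and liver microsome stability, each run in triplicate. Error deviations below 10 %.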

Mitochondrial membrane [4] = test: Induction of mitochondrial membrane potential depolarization in human CCRF-CEM cells assessed as fold increase in fluorescence intensity at 5 times IC50 incubated for 24 hrs by JC-1 staining based flow cytometry; format: cell membranes
CCRF-CEM [5] = test: Inhibition of RNA synthesis in human CCRF-CEM cells at 1 times IC50 incubated for 24 hrs by BrU incorporation based flow cytometry; format: functional
Method in brief: (§5)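 Fixed in 1 % paraformaldehyde/0.05 % NP-40 (15 min at room temperature, then 4 °C overnight). Stained with cross-reacting anti-BrdU plus FITC secondary (45 min each), then PI/RNase A. Flow cytometry; % BrU-positive cells.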

[6] = Cytotoxicity against human K562-Tax cells assessed as inhibition of cell growth incubated for 72 hrs by MTS assay; format: functional, cell-based; method in brief: as §1
CCRF-CEM [7] = test: Induction of cell cycle arrest in human CCRF-CEM cells assessed as downregulation of Cyclin D expression at 5 times IC50 incubated for 24 hrs by Western blotting analysis; format: functional, cell-based; method in brief: as §2
CCRF-CEM [8] = test: Induction of apoptosis in human CCRF-CEM cells assessed as early apoptotic cells at 5 times IC50 incubated for 24 hrs by Annexin V-FITC and PI staining based flow cytometric analysis (reference value: 2.1 %); format: functional; method in brief: as §3
CCRF-CEM [9] = test: Inhibition of DNA synthesis in human CCRF-CEM cells at 1 times IC50 incubated for 24 hrs by BrdU incorporation based flow cytometry; format: functional
Method in brief: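 Fixed in ice-cold 70 % ethanol, DNA denatured in 2 M HCl for 30 min, neutralised with borax. Stained with anti-BrdU plus FITC secondary, then PI/RNase A for 1 h. Flow cytometry; % BrdU-positive cells.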

[10] = Metabolic stability in human liver microsomes assessed as parent compound remaining at 2 uM incubated for 15 mins in presence of NADPH by RF-MS analysis; format: ADME, Microsome; conditions: read-out: Stability; method in brief: as §4
CCRF-CEM [11] = test: Induction of apoptosis in human CCRF-CEM cells assessed as downregulation of caspase-3 expression at 5 times IC50 incubated for 24 hrs by Western blotting analysis; format: functional, cell-based; method in brief: as §2
CCRF-CEM [12] = test: Induction of apoptosis in human CCRF-CEM cells assessed as upregulation of BID expression at 1 to 5 times IC50 incubated for 24 hrs by Western blotting analysis; format: functional, cell-based; method in brief: as §2
[13] = Metabolic stability in human liver microsomes assessed as parent compound remaining at 2 uM incubated for 30 mins in presence of NADPH by RF-MS analysis; format: ADME, Microsome; conditions: read-out: Stability; method in brief: as §4
CCRF-CEM [14] = test: Induction of cell cycle arrest in human CCRF-CEM cells assessed as downregulation of AKT phosphorylation at 5 times IC50 incubated for 24 hrs by Western blotting analysis; format: functional, cell-based; method in brief: as §2
[15] = Cytotoxicity against human MRC5 cells assessed as inhibition of cell growth incubated for 72 hrs by MTS assay; format: toxicity, cell-based; method in brief: as §1
CCRF-CEM [16] = test: Induction of apoptosis in human CCRF-CEM cells assessed as downregulation of BCL-XL expression at 5 times IC50 incubated for 24 hrs by Western blotting analysis; format: functional, cell-based; method in brief: as §2
CCRF-CEM [17] = test: Induction of apoptosis in human CCRF-CEM cells assessed as early apoptotic cells at 1 times IC50 incubated for 24 hrs by Annexin V-FITC and PI staining based flow cytometric analysis (reference value: 2.1 %); format: functional; method in brief: as §3
CCRF-CEM [18] = test: Induction of apoptosis in human CCRF-CEM cells assessed as viable cells at 1 times IC50 incubated for 24 hrs by Annexin V-FITC and PI staining based flow cytometric analysis (reference value: 97.4 %); format: functional; method in brief: as §3
CCRF-CEM [19] = test: Induction of cell cycle arrest in human CCRF-CEM cells assessed as increase in accumulation of G0/G1 phase at 1 times IC50 incubated for 24 hrs by RNase/PI staining based flow cytometry; format: functional
Method in brief: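 Propidium iodide staining and flow cytometry with a 488 nm laser, ≥10,000 intact cells. Phase proportions compared with untreated cells; SEM of three independent experiments.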

Mitochondrial membrane [20] = test: Induction of mitochondrial membrane potential depolarization in human CCRF-CEM cells assessed as fold increase in fluorescence intensity incubated for 24 hrs by JC-1 staining based flow cytometry; format: cell membranes
CEM-DNR = test: Cytotoxicity against human CEM-DNR cells assessed as inhibition of cell growth incubated for 72 hrs by MTS assay; format: functional, cell-based; method in brief: as §1
CCRF-CEM [21] = test: Induction of apoptosis in human CCRF-CEM cells assessed as viable cells at 5 times IC50 incubated for 24 hrs by Annexin V-FITC and PI staining based flow cytometric analysis (reference value: 97.4 %); format: functional; method in brief: as §3
CCRF-CEM [22] = test: Induction of apoptosis in human CCRF-CEM cells assessed as upregulation of BIM expression at 1 to 5 times IC50 incubated for 24 hrs by Western blotting analysis; format: functional, cell-based; method in brief: as §2
A549 = test: Cytotoxicity against human A549 cells assessed as inhibition of cell growth incubated for 72 hrs by MTS assay; format: functional, cell-based; conditions: A549, 72 h; method in brief: as §1
HCT 116 TP53(-/-) = test: Cytotoxicity against human HCT116-p53-null cells assessed as inhibition of cell growth incubated for 72 hrs by MTS assay; format: functional, cell-based; method in brief: as §1
CCRF-CEM [23] = test: Induction of cell cycle arrest in human CCRF-CEM cells assessed as downregulation of total STAT3 expression at 5 times IC50 incubated for 24 hrs by Western blotting analysis; format: functional, cell-based; method in brief: as §2
CCRF-CEM [24] = test: Inhibition of RNA synthesis in human CCRF-CEM cells at 5 times IC50 incubated for 24 hrs by BrU incorporation based flow cytometry; format: functional; method in brief: as §5
[25] = Stability in human plasma assessed as compound remaining at 2 uM incubated for 30 mins by RF-MS analysis; format: ADME, cell-free; conditions: read-out: Stability; method in brief: as §4

With `CC(=O)O[C@H]1CC[C@]2(C)[C@H]3CC[C@@H]4[C@H]5[C@H](c6cc7c(c(-c8ccccc8)c6)C(=O)N(c6cc[nH]n6)C7=O)CC[C@]5(C(=O)O)CC[C@@]4(C)[C@]3(C)CC[C@H]2C1(C)C` the IC50 (K562) was 14.5 µM, the IC50 (HCT-116) was 9.54 µM and the Activity (CCRF-CEM [1]) was “Active; Slight Activity Observed”. For the same compound, the Activity (CCRF-CEM [2]) was 0%, the remaining at 2 h, 2 µM [3] was 86% and the fold change (FC) (Mitochondrial membrane [4]) was greater than 20. The “inhibition (INH)” value (CCRF-CEM [5]) was 23.8%, the IC50 [6] was 13.3 µM and the Activity (CCRF-CEM [7]) was “Active”. For the same compound, the Activity (CCRF-CEM [8]) was 7.9%, the “inhibition (INH)” value (CCRF-CEM [9]) was 23.6% and the remaining at 0.25 h, 2 µM [10] was 99%. The Activity (CCRF-CEM [11]) was “Active”, the Activity (CCRF-CEM [12]) was “Active” and the remaining at 0.5 h, 2 µM [13] was 99%. The Activity (CCRF-CEM [14]) was “Active”, the IC50 at 72 h [15] was 22.6 µM and the Activity (CCRF-CEM [16]) was “Active”. For the same compound, the Activity (CCRF-CEM [17]) was 4.8%, the Activity (CCRF-CEM [18]) was 92.8% and the Activity (CCRF-CEM [19]) was “Active; Slight Increased Activity Observed”. The Activity (Mitochondrial membrane [20]) was “Dose-dependent-effect”, the IC50 (CEM-DNR) was 11.5 µM and the Activity (CCRF-CEM [21]) was 86.5%. The Activity (CCRF-CEM [22]) was “Active”, the IC50 (A549) was 18.9 µM and the IC50 (HCT 116 TP53(-/-)) was 13.7 µM. For the same compound, the Activity (CCRF-CEM [23]) was “Active”, the “inhibition (INH)” value (CCRF-CEM [24]) was 47.4% and the remaining at 0.5 h, 2 µM [25] was 91%.
